Experimental data: publication PMC6467359 (Toxicological Research, 2019)
Where two headings read alike, the source gives them in different places.

Tests used:
[1] = test system: ovarian cancer cell line A2780; details: read-out: half maximal inhibitory concentration (IC50); A2780 ref 9; cited from earlier work
WI-38 cells = assay: MTT assay of cell viability, WI-38 lung fibroblasts; type: cell-based, human; details: for IC50: read-out: IC50 value, WI-38 cells
Procedure, shortened: (§1)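 Untransformed human fibroblasts (CCD-986Sk skin, WI-38 lung) in MEM with 10% FCS were seeded at 1 × 10^4 cells/well, cultured overnight, then exposed to graded concentrations, or to 0.1% DMSO control, for 24 hr at 37°C, 5% CO2. MTT was added for 3 hr, formazan was dissolved in DMSO, and A560 was read. Survival was expressed relative to control, and IC50 was taken from the viability-versus-concentration plot; three independent repeats.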

SKOV-3 cells [2] = assay: MTT assay of cell viability and proliferation, SKOV-3; type: cell-based, human; details: for cytotoxicity to SKOV-3 cells relative to apigenin: ratio of IC50 values
Procedure, shortened: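 SKOV-3 cells were seeded at 5 × 10^3 cells/well in McCoy's 5A with 10% FCS, cultured overnight, then exposed to a range of concentrations, or to 0.1% DMSO control, for 24, 48 and 72 hr. MTT was added for 3 hr, formazan was dissolved in DMSO, and A560 was read. Viability was expressed relative to control, and IC50 was read from the plot of % viable cells versus concentration; three independent repeats.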

SKOV-3 cells [3] = assay: Cell imaging; type: cell-based, human; details: for morphological change of treated SKOV-3 cells: 48 hr, 200× magnification, α-mangostin 7.309 μM, apigenin 18.502 μM, doxorubicin 0.431 μM
caspase-9 = assay: Caspase-9 colorimetric activity assay in treated SKOV-3 cells; type: cell-based, human; details: SKOV-3, 24 hr
Procedure, shortened: (§2)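 SKOV-3 cells (McCoy's 5A, 10% FCS, 37°C, 5% CO2) were seeded at 5 × 10^5 in 5 mL flasks overnight, then treated in 0.1% DMSO vehicle (DMSO-only control) for 12 and 24 hr. Cells were trypsinized and lysed on ice, and 100 μg protein was taken per well. Reactions used 10 mM DTT final and caspase-specific colorimetric substrate, 37°C for 1–2 hr, read at 400–405 nm. Done in triplicate.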

CCD-986Sk cells = assay: MTT assay of cell viability, CCD-986Sk skin fibroblasts; type: cell-based, human; details: for toxicity to CCD-986Sk cells: 24 hr of exposure
Procedure, shortened: as §1

BCL2 = assay: RT-qPCR transcript expression in SKOV-3 cells, BCL2; type: cell-based, human; details: SKOV-3, 24 hr, 18.502 μM, p < 0.01
Procedure, shortened: (§3)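 SKOV-3 cells were seeded at 5 × 10^5 in 5 mL flasks and treated for 24 hr in 0.1% DMSO (vehicle control). Total RNA was column-extracted. One-step SYBR RT-qPCR used 20 ng RNA and 0.4 μM each primer: RT at 42°C for 5 min, 95°C for 10 s, then 40 cycles of 95°C 10 s / 60°C 30 s, with melt-curve check. Expression was normalised to GAPDH and compared with control; three independent repeats, one-way ANOVA with Tukey test.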

SKOV-3 cells [4] = assay: Cell cycle analysis by PI staining and flow cytometry; type: cell-based, human
caspase-3 = assay: Caspase-3 colorimetric activity assay in treated SKOV-3 cells; type: cell-based, human; details: α-mangostin 7.309 μM
Procedure, shortened: as §2

ES2 ovarian cancer cells = details: 0.033–1.0 mg/mL, 24 hr of exposure ref 10; cited from earlier work
[5] = test system: SKOV-3 ovarian cancer cells; details: 0.033–1.0 mg/mL, 24 hr of exposure ref 10; cited from earlier work
NFκB = assay: RT-qPCR transcript expression in SKOV-3 cells, NFκB; type: cell-based, human; details: SKOV-3, 24 hr, 7.309 μM
COX2 = assay: RT-qPCR transcript expression in SKOV-3 cells, COX2; type: cell-based, human; details: SKOV-3, 24 hr, 7.309 μM, p < 0.05
Procedure, shortened: as §3

[6] = Homo sapiens, SK-OV-3, 24 h, read-out: IC50 value at an incubation time of 24 hr
[7] = Homo sapiens, SK-OV-3, 48 h, read-out: IC50 value at an incubation time of 48 hr
[8] = Homo sapiens, SK-OV-3, 72 h, read-out: IC50 value at an incubation time of 72 hr

For `CCCCCCCCC(OCCC(C)C)c1ccc2c(c1OC)/C(=N/O)C=C/C2=N\O` (stereo not shown) [(1E,4E)-6-(1-(isopentyloxy)nonyl)-5-methoxynaphthalene-1,4-dione dioxime], the IC50 [1] is listed as 8.26 ± 0.22 µM.

For `O=c1cc(-c2ccc(O)cc2)oc2cc(O)cc(O)c12` [Apigenin], the IC50 (WI-38 cells; Homo sapiens, WI-38, 24 h) was 36.9 ± 0.971 µM, the “concentration nontoxic to the cells” value (WI-38 cells; WI-38, 24 hr) was “up to 27.753 μM” and the “concentration that did not affect cell growth” value (WI-38 cells; WI-38, 24 hr) was 1156 to 2313 nM. The IC50 (SKOV-3 cells [2]; [6]) was 26.5 ± 6.02 µM, the IC50 (SKOV-3 cells [2]; [7]) was 21.2 ± 5.25 µM and the IC50 (SKOV-3 cells [2]; [8]) was 18.2 ± 3.1 µM. The “morphological change of treated SKOV-3 cells” value (from here on “morphological change”) (SKOV-3 cells [3]) was “Cell shrinkage”, the “caspase-9 level (activity) vs control” value (caspase-9) was “statistically significant (p < 0.01)” and the “toxicity to CCD-986Sk cells” value (CCD-986Sk cells) was “nontoxic”. The cell survival (CCD-986Sk cells; CCD-986Sk, 24 hr, 92.510 μM) was 70%, the relative cell survival (CCD-986Sk cells; CCD-986Sk, 24 hr, 1.156–55.506 μM) was 100% and the “BCL2 transcript expression level relative to control” value (BCL2) was “upregulation was significant”. The “cell cycle arrest (G2/M phase)” value (SKOV-3 cells [4]; SKOV-3, after 48 hr of exposure, 18.502 μM) was “likewise arrested the cells”.

Compound `COc1cccc2c1C(=O)c1c(O)c3c(c(O)c1C2=O)C[C@@](O)(C(=O)CO)C[C@@H]3O[C@H]1C[C@H](N)[C@H](O)[C@H](C)O1` [Doxorubicin, reference compound] has an IC50 (WI-38 cells; Homo sapiens, WI-38, 24 h) of 0.604 ± 0.156 µM, an IC50 (SKOV-3 cells [2]; [6]) of 0.534 ± 0.084 µM and an IC50 (SKOV-3 cells [2]; [7]) of 0.343 ± 0.023 µM. For the same compound, the IC50 (SKOV-3 cells [2]; [8]) was 0.117 ± 0.008 µM, the “morphological change” value (SKOV-3 cells [3]) was “some cell blebbing” and the “toxicity to CCD-986Sk cells” value (CCD-986Sk cells) was “did not affect the growth”. The “caspase-3 activity vs control” value (caspase-3; SKOV-3, 24 hr, apigenin 18.502 μM, doxorubicin 0.431 μM) was “not significant”.

For `CC(=O)OCON=[N+]([O-])NCC(C)C` [O^2-(acetoxymethyl)-1-(iso-butylamino)diazen-1-ium-1,2-diolate], the effect on proliferation (ES2 ovarian cancer cells) is given as “reduced the proliferation” and the effect on proliferation [5] is given as “reduced the proliferation”.

For `CC(=O)OCO/N=[N+](\[O-])NC(C)C` [O^2-(acetoxymethyl)-1-(isopropylamino)diazen-1-ium-1,2-diolate], the effect on proliferation (ES2 ovarian cancer cells) is listed as “reduced the proliferation” and the effect on proliferation [5] is listed as “reduced the proliferation”.

For `COc1c(O)cc2oc3cc(O)c(CC=C(C)C)c(O)c3c(=O)c2c1CC=C(C)C` [α-Mangostin], the “NFκB transcript expression level relative to control” value (NFκB) was “remained the same as in the control cells”, the IC50 (WI-38 cells; 24 hr of treatment, MTT) was 1.5 ± 0.464 µM and the “cytotoxicity to SKOV-3 cells relative to apigenin” value (SKOV-3 cells [2]; 24 hr) was 10.8 fold. For the same compound, the “cytotoxicity to SKOV-3 cells relative to apigenin” value (SKOV-3 cells [2]; 72 hr) was 5.9 fold, the IC50 (SKOV-3 cells [2]; read-out: IC50 value at an incubation time of 24 hr, SKOV-3 cells, MTT, 24 hr) was 2.47 ± 0.338 µM and the IC50 (SKOV-3 cells [2]; read-out: IC50 value at an incubation time of 48 hr, SKOV-3 cells, MTT, 48 hr) was 2.98 ± 0.054 µM. For the same compound, the IC50 (SKOV-3 cells [2]; read-out: IC50 value at an incubation time of 72 hr, SKOV-3 cells, MTT, 72 hr) was 3.06 ± 0.349 µM, the “morphological change” value (SKOV-3 cells [3]) was “mostly damaged” and the “effect at the small-scale IC50 value in larger-scale cultures” value (SKOV-3 cells [3]; SKOV-3, 5 × 10^5 cells in 5 mL, T25 flasks) was “not effective at all”. The “COX2 transcript expression level relative to control” value (COX2) was “upregulation was significant”, the “concentration safe for CCD-986Sk skin fibroblasts” value (CCD-986Sk cells; 24 hr) was “less than 6.091 μM” and the “cytotoxicity in CCD-986Sk cells, fold less than in SKOV-3 cells” value (CCD-986Sk cells; 24 hr) was “about 4 fold”. For the same compound, the IC50 (CCD-986Sk cells; read-out: IC50 value, CCD-986Sk cells, 24 hr of treatment, MTT) was 9.8 ± 3.17 µM, the “caspase-3 activity vs control” value (caspase-3; SKOV-3, 12 hr) was “significantly (p < 0.05) increased” and the cell cycle arrest (SKOV-3 cells [4]; SKOV-3, after 24 hr of exposure, 7.309 μM) was “induced arrest at the G2/M phase”.
